Reference: ChEMBL document CHEMBL1144306, “1-Hydroxyalkyl-3-phenylthioureas as novel HDL-elevating agents” (2005)

Assays:
Assay type in all cases: functional
Rattus norvegicus [1] = assay: Effect on level of high density lipoprotein cholesterol (relative to untreated control) in cholesterol fed-male rats at 75 mg/kg/day
Method in brief: (§1)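 Male Sprague–Dawley rats (groups of six) fed a cholic acid- and cholesterol-supplemented diet; compound mixed into the diet, given ad libitum for eight days. Lipoproteins were separated by ultracentrifugation, and cholesterol was measured by an enzymatic colorimetric method. Results are % change versus untreated controls, with significance at p < 0.05.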

Rattus norvegicus [2] = assay: Effect on level of total cholesterol (relative to untreated control) in cholesterol fed-male rats at 75 mg/kg/day; method in brief: as §1
Rattus norvegicus [3] = assay: Effect on level of triglyceride in (relative to untreated control) in cholesterol fed-male rats at 75 mg/kg/day
Method in brief: (§2)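 Serum triglycerides were measured in groups of six male Sprague–Dawley rats on a cholic acid/cholesterol-supplemented diet. Compound was dosed in the diet, ad libitum, for eight days. Results are % change relative to untreated controls, with significance at p < 0.05.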

Rattus norvegicus [4] = assay: Effect on level of apolipoprotein (Apo) AI (relative to untreated control) in cholesterol fed-male rats at 75 mg/kg/day
Method in brief: (§3)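 Six male Sprague–Dawley rats per group, fed a cholic acid/cholesterol-supplemented diet, received compound in the diet ad libitum for eight days. Serum Apo A–I was measured by SDS-PAGE or by rat competition ELISA and reported as % change versus untreated controls (p < 0.05). Gemfibrozil was the internal positive control in each study.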

Rattus norvegicus [5] = assay: Effect on change in body weight gain (relative to untreated control) in cholesterol fed-male rats at 75 mg/kg/day
Method in brief: (§4)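 Male Sprague–Dawley rats, six per group, on a cholic acid- and cholesterol-supplemented diet. Compounds were mixed into the diet and given ad libitum for eight days. Change in body weight gain is expressed as a percentage of untreated controls. Significance was set at p < 0.05 versus untreated controls.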

Rattus norvegicus [6] = assay: Effect on level of high density lipoprotein cholesterol (relative to untreated control) in cholesterol fed-male rats at 68 mg/kg/day; method in brief: as §1
Rattus norvegicus [7] = assay: Effect on level of total cholesterol (relative to untreated control) in cholesterol fed-male rats at 68 mg/kg/day; method in brief: as §1
Rattus norvegicus [8] = assay: Effect on change in body weight gain (relative to untreated control) in cholesterol fed-male rats at 68 mg/kg/day; method in brief: as §4
Rattus norvegicus [9] = assay: Effect on level of triglyceride in (relative to untreated control) in cholesterol fed-male rats at 68 mg/kg/day; method in brief: as §2
Rattus norvegicus [10] = assay: Effect on level of apolipoprotein (Apo) AI (relative to untreated control) in cholesterol fed-male rats at 68 mg/kg/day; method in brief: as §3
Rattus norvegicus [11] = assay: Effect on level of high density lipoprotein cholesterol (relative to untreated control) in cholesterol fed-male rats at 66 mg/kg/day; method in brief: as §1
Rattus norvegicus [12] = assay: Effect on level of total cholesterol (relative to untreated control) in cholesterol fed-male rats at 66 mg/kg/day; method in brief: as §1
Rattus norvegicus [13] = assay: Effect on change in body weight gain (relative to untreated control) in cholesterol fed-male rats at 66 mg/kg/day; method in brief: as §4
Rattus norvegicus [14] = assay: Effect on level of triglyceride in (relative to untreated control) in cholesterol fed-male rats at 66 mg/kg/day; method in brief: as §2
Rattus norvegicus [15] = assay: Effect on level of apolipoprotein (Apo) AI (relative to untreated control) in cholesterol fed-male rats at 66 mg/kg/day; method in brief: as §3
Rattus norvegicus [16] = assay: Effect on level of high density lipoprotein cholesterol (relative to untreated control) in cholesterol fed-male rats at 55 mg/kg/day
Method in brief: (§5)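 Cholic acid/cholesterol-fed male Sprague–Dawley rats (n = 6 per group) were dosed via diet ad libitum for eight days. Lipoproteins were separated by ultracentrifugation and HDL cholesterol was quantified by an enzymatic colorimetric method. Values are % change relative to untreated controls, with significance at p < 0.05. Gemfibrozil was the internal positive control.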

Rattus norvegicus [17] = assay: Effect on change in body weight gain (relative to untreated control) in cholesterol fed-male rats at 55 mg/kg/day; method in brief: as §4
Rattus norvegicus [18] = assay: Effect on level of total cholesterol (relative to untreated control) in cholesterol fed-male rats at 55 mg/kg/day; method in brief: as §1
Rattus norvegicus [19] = assay: Effect on level of triglyceride in (relative to untreated control) in cholesterol fed-male rats at 55 mg/kg/day; method in brief: as §2
Rattus norvegicus [20] = assay: Effect on level of apolipoprotein (Apo) AI (relative to untreated control) in cholesterol fed-male rats at 55 mg/kg/day; method in brief: as §3
Rattus norvegicus [21] = assay: Effect on level of apolipoprotein (Apo) AI (relative to untreated control) in cholesterol fed-male rats at 36 mg/kg/day; method in brief: as §3
Rattus norvegicus [22] = assay: Effect on level of high density lipoprotein cholesterol (relative to untreated control) in cholesterol fed-male rats at 36 mg/kg/day; method in brief: as §5
Rattus norvegicus [23] = assay: Effect on change in body weight gain (relative to untreated control) in cholesterol fed-male rats at 36 mg/kg/day; method in brief: as §4
Rattus norvegicus [24] = assay: Effect on level of total cholesterol (relative to untreated control) in cholesterol fed-male rats at 36 mg/kg/day; method in brief: as §1
Rattus norvegicus [25] = assay: Effect on level of triglyceride in (relative to untreated control) in cholesterol fed-male rats at 36 mg/kg/day; method in brief: as §2
Rattus norvegicus [26] = assay: Effect on level of high density lipoprotein cholesterol (relative to untreated control) in cholesterol fed-male rats at 80 mg/kg/day; method in brief: as §1
Rattus norvegicus [27] = assay: Effect on level of total cholesterol (relative to untreated control) in cholesterol fed-male rats at 80 mg/kg/day; method in brief: as §1
Rattus norvegicus [28] = assay: Effect on change in body weight gain (relative to untreated control) in cholesterol fed-male rats at 80 mg/kg/day; method in brief: as §4
Rattus norvegicus [29] = assay: Effect on level of apolipoprotein (Apo) AI (relative to untreated control) in cholesterol fed-male rats at 80 mg/kg/day; method in brief: as §3
Rattus norvegicus [30] = assay: Effect on level of triglyceride in (relative to untreated control) in cholesterol fed-male rats at 80 mg/kg/day
Method in brief: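 Compound given in diet ad libitum for eight days to groups of six male Sprague–Dawley rats on a cholic acid and cholesterol-supplemented diet. Serum triglycerides expressed as % change relative to untreated controls, with significance at p < 0.05. Gemfibrozil served as internal positive control within each study.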

Rattus norvegicus [31] = assay: Effect on level of apolipoprotein (Apo) AI (relative to untreated control) in cholesterol fed-male rats at 40 mg/kg/day; method in brief: as §3
Rattus norvegicus [32] = assay: Effect on level of high density lipoprotein cholesterol (relative to untreated control) in cholesterol fed-male rats at 40 mg/kg/day; method in brief: as §5
Rattus norvegicus [33] = assay: Effect on change in body weight gain (relative to untreated control) in cholesterol fed-male rats at 40 mg/kg/day; method in brief: as §4
Rattus norvegicus [34] = assay: Effect on level of total cholesterol (relative to untreated control) in cholesterol fed-male rats at 40 mg/kg/day; method in brief: as §1
Rattus norvegicus [35] = assay: Effect on level of triglyceride in (relative to untreated control) in cholesterol fed-male rats at 40 mg/kg/day; method in brief: as §2
Rattus norvegicus [36] = assay: Effect on level of high density lipoprotein cholesterol (relative to untreated control) in cholesterol fed-male rats at 67 mg/kg/day; method in brief: as §1
Rattus norvegicus [37] = assay: Effect on level of total cholesterol (relative to untreated control) in cholesterol fed-male rats at 67 mg/kg/day; method in brief: as §1
Rattus norvegicus [38] = assay: Effect on change in body weight gain (relative to untreated control) in cholesterol fed-male rats at 67 mg/kg/day; method in brief: as §4
Rattus norvegicus [39] = assay: Effect on level of triglyceride in (relative to untreated control) in cholesterol fed-male rats at 67 mg/kg/day; method in brief: as §2
Rattus norvegicus [40] = assay: Effect on level of apolipoprotein (Apo) AI (relative to untreated control) in cholesterol fed-male rats at 67 mg/kg/day; method in brief: as §3
Rattus norvegicus [41] = assay: Effect on level of high density lipoprotein cholesterol (relative to untreated control) in cholesterol fed-male rats at 74 mg/kg/day; method in brief: as §1
Rattus norvegicus [42] = assay: Effect on change in body weight gain (relative to untreated control) in cholesterol fed-male rats at 74 mg/kg/day; method in brief: as §4
Rattus norvegicus [43] = assay: Effect on level of total cholesterol (relative to untreated control) in cholesterol fed-male rats at 74 mg/kg/day; method in brief: as §1
Rattus norvegicus [44] = assay: Effect on level of triglyceride in (relative to untreated control) in cholesterol fed-male rats at 74 mg/kg/day; method in brief: as §2
Rattus norvegicus [45] = assay: Effect on level of apolipoprotein (Apo) AI (relative to untreated control) in cholesterol fed-male rats at 74 mg/kg/day; method in brief: as §3

SMILES: Cc1ccc(Cl)cc1N/C(S)=N/[C@H](C)CO
- Activity (Rattus norvegicus [1]): 13%
- Activity (Rattus norvegicus [2]): 85%
- Activity (Rattus norvegicus [3]): -23%
- Activity (Rattus norvegicus [4]): 6%
- Activity (Rattus norvegicus [5]): -4%

SMILES: Cc1ccc(Cl)cc1N/C(S)=N/C[C@H](C)O
- Activity (Rattus norvegicus [6]): 33%
- Activity (Rattus norvegicus [7]): 30%
- Activity (Rattus norvegicus [8]): -68%
- Activity (Rattus norvegicus [9]): -75%
- Activity (Rattus norvegicus [10]): 8%

SMILES: OCC/N=C(\S)Nc1cccc(Cl)c1
- Activity (Rattus norvegicus [11]): 79%
- Activity (Rattus norvegicus [12]): 30%
- Activity (Rattus norvegicus [13]): -70%
- Activity (Rattus norvegicus [14]): -31%
- Activity (Rattus norvegicus [15]): 43%

SMILES: Cc1ccc(Cl)cc1/N=C(\S)NCCO
- Activity (Rattus norvegicus [16]): 75%
- Activity (Rattus norvegicus [17]): -104%
- Activity (Rattus norvegicus [18]): 39%
- Activity (Rattus norvegicus [19]): -53%
- Activity (Rattus norvegicus [20]): 48%

SMILES: COCC/N=C(\S)Nc1cc(Cl)ccc1C
- Activity (Rattus norvegicus [21]): 33%
- Activity (Rattus norvegicus [22]): 30%
- Activity (Rattus norvegicus [23]): -3%
- Activity (Rattus norvegicus [24]): 20%
- Activity (Rattus norvegicus [25]): -47%

SMILES: Cc1ccc(Cl)cc1/N=C(\S)NC(C)(C)CO
- Activity (Rattus norvegicus [26]): 58%
- Activity (Rattus norvegicus [27]): -13%
- Activity (Rattus norvegicus [28]): -23%
- Activity (Rattus norvegicus [29]): 23%
- Activity (Rattus norvegicus [30]): -15%

SMILES: Cc1ccc(Cl)cc1/N=C(\S)N(C)CCO
- Activity (Rattus norvegicus [1]): 100%
- Activity (Rattus norvegicus [2]): 29%
- Activity (Rattus norvegicus [3]): -47%
- Activity (Rattus norvegicus [4]): 40%
- Activity (Rattus norvegicus [5]): -31%

SMILES: Cc1cccc(Cl)c1/N=C(\S)NCCO
- Activity (Rattus norvegicus [31]): -34%
- Activity (Rattus norvegicus [32]): 23%
- Activity (Rattus norvegicus [33]): -155%
- Activity (Rattus norvegicus [34]): 8%
- Activity (Rattus norvegicus [35]): -48%

SMILES: Cc1c(Cl)cccc1/N=C(\S)NCCO
- Activity (Rattus norvegicus [36]): 63%
- Activity (Rattus norvegicus [37]): 10%
- Activity (Rattus norvegicus [38]): -56%
- Activity (Rattus norvegicus [39]): -16%
- Activity (Rattus norvegicus [40]): 27%

SMILES: Cc1ccc(Cl)cc1/N=C(\S)NCCCO
- Activity (Rattus norvegicus [41]): 82%
- Activity (Rattus norvegicus [42]): -63%
- Activity (Rattus norvegicus [43]): 3%
- Activity (Rattus norvegicus [44]): -80%
- Activity (Rattus norvegicus [45]): 24%
